Results published in paper PMC9150438 (Methods in enzymology, 2022).
Blank lines part the entries; values can stand above or below the molecule they belong to.

Key:
[1] = biological target: MEK1-NL (Homo sapiens, UniProt Q02750); assay: NanoBRET tracer build-up; assay type: binding
Summary of the method: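 HEK293T cells at ~70% confluence were plated at 200,000 cells/mL and transfected with MEK1-NL alone, MEK1-NL plus mKSR1, or mKSR1-NL, then incubated at least 20 h at 37 °C. The Tram-bo tracer was titrated in each scenario to record BRET, giving an apparent EC50 and maximal BRET signal for each. These set the working tracer concentration above EC50.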

[2] = system: mKSR1:MEK1 complex; conditions: steady-state NanoBRET, 1 μM Tram-bo (Fig. 7A); ref Khan et al., 2020; cited from earlier work
[3] = biological target: BRAF (Homo sapiens, UniProt P15056); assay: ATP-biotin probe labeling competition assay on isolated BRAF; assay type: binding; conditions: MEK, KSR1:MEK and KSR2:MEK labeled with 2.5 μM probe (Fig. 4E)
[4] = system: KRAS mutant cell lines; conditions: ref Khan et al., 2020; cited from earlier work
[5] = system: mKSR1-NL W781D; conditions: mKSR1 W781D interface mutant (Fig. 6F); ref Khan et al., 2020; cited from earlier work
[6] = biological target: the molecule itself; assay: SEC

Chain of MEK1-NL (Q02750 whole entry): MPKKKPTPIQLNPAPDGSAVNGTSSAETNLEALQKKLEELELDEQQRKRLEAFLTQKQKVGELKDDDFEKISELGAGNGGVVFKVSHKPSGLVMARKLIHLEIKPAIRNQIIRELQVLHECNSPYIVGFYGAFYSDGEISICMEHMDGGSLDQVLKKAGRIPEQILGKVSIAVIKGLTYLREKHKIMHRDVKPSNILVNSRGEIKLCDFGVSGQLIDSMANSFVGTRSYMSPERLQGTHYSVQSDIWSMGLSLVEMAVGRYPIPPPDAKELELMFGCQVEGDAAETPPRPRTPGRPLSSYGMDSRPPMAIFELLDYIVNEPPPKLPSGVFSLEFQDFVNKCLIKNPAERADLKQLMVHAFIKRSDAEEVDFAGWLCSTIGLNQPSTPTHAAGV
Chain of BRAF (P15056 457-717 limits assumed): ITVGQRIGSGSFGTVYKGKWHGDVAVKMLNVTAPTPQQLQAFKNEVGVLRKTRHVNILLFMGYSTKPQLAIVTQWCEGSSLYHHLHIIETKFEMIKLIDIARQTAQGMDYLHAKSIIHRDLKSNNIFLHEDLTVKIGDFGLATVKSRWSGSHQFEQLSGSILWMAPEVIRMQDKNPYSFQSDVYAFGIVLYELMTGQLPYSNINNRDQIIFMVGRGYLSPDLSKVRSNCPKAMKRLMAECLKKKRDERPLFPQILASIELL

- fold difference of Tram-bo EC50, MEK1-NL vs the two MEK1–mKSR1 complex scenarios ([1]; MEK1-NL vs mKSR1-NL and MEK1-NL coexpressed with mKSR1 (Fig. 6C)): ~ 20 times
- apparent EC50 of Tram-bo ([1]; NanoBRET build-up curves (Fig. 6C)): in the nanomolar range
Molecule: Cc1c(=O)n(C)c(Nc2ccc(I)cc2F)c2c(=O)n(C3CC3)c(=O)n(-c3cccc(NC(=O)CCOCCOCCNC(=O)CCc4ccc5n4[B-](F)(F)[N+]4=C(c6ccc[nH]6)C=CC4=C5)c3)c12 [Tram-bo]

Molecule: O=C(c1ccc(F)c(F)c1Nc1ccc(I)cc1F)N1CC(O)([C@@H]2CCCCN2)C1 [cobimetinib]
- apparent IC50 on free MEK1 compared with the mKSR1:MEK1 complex [2]: more potent binding to the complex

- inhibitor specificity in ATP-biotin competition assay [3]: BRAF-specific inhibition
Molecule: CC(C)(C)c1nc(-c2cccc(NS(=O)(=O)c3c(F)cccc3F)c2F)c(-c2ccnc(N)n2)s1 [dabrafenib]

Molecule: CNS(=O)(=O)Nc1cccc(-n2c(=O)n(C3CC3)c(=O)c3c(Nc4ccc(I)cc4F)n(C)c(=O)c(C)c32)c1 [trametiglue]
- potency of growth inhibition relative to trametinib and other MEKi including CH5126766 [4]: markedly enhanced

Molecule: CC(=O)Nc1cccc(-n2c(=O)n(C3CC3)c(=O)c3c(Nc4ccc(I)cc4F)n(C)c(=O)c(C)c32)c1 [trametinib]
- dose-response in KSR-NL assay with W781D mutant [5]: loss of a Trametinib dose-response

B1: KSR1 pseudokinase domain [residues 591–899] (domain or fragment, human, UniProt Q8IVT5 591-899, looked up)
chain: PISRKASQTSVYLQEWDIPFEQVELGEPIGQGRWGRVHRGRWHGEVAIRLLEMDGHNQDHLKLFKKEVMNYRQTRHENVVLFMGACMNPPHLAIITSFCKGRTLHSFVRDPKTSLDINKTRQIAQEIIKGMGYLHAKGIVHKDLKSKNVFYDNGKVVITDFGLFGISGVVREGRRENQLKLSHDWLCYLAPEIVREMTPGKDEDQLPFSKAADVYAFGTVWYELQARDWPLKNQAAEASIWQIGSGEGMKRVLTSVSLGKEVSEILSACWAFDLQERPSFSLLMDMLEKLPKLNRRLSHPGHFWKSADI
- binding result [6]: binds
